Activity calls are given as the source filed them. The rule behind the calls is not given here.
Key:
[1] = Antioxidant activity assessed as superoxide radical anion scavenging activity; type: functional
Procedure, shortened: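 In vitro superoxide scavenging: superoxide generated by phenazine methosulfate–NADH system, detected as reduced nitroblue tetrazolium absorbance at 560 nm; dose–response used to derive IC50.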

[2] = test system: Liver; assay: Antioxidant activity in BALB/c mouse liver microsomes assessed as inhibition of free radical-induced lipid peroxidation after 60 mins; type: functional, Microsome; settings: 1 h
Procedure, shortened: (§1)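 Mouse liver microsomes subjected to free radical-induced lipid peroxidation; formation of lipid peroxides measured with compounds over a concentration range, IC50 derived; mean ± SEM, n = 4.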

[3] = test system: Hepatocyte; assay: Antioxidant activity against tert-butyl hydroperoxide-induced oxidative stress in Sprague-Dawley rat hepatocytes at 100 uM after 24 hrs by lactate dehydrogenase assay; type: functional, cell-based
Procedure, shortened: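 Primary rat hepatocyte cultures pretreated with compounds for 24 h, compounds removed, then exposed to tert-butyl hydroperoxide; cell damage read as lactate dehydrogenase leakage into culture medium; mean ± SEM, n = 4.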

[4] = test system: Liver; assay: Antioxidant activity in BALB/c mouse liver microsomes assessed as complete inhibition of free radical-induced lipid peroxidation at 40 uM after 60 mins; type: functional; settings: Microsome; procedure, shortened: as §1
[5] = test system: KB; assay: Cytotoxicity against human KB cells after 3 to 5 days by MTT assay; type: functional, cell-based
[6] = test system: Hepatocyte; assay: Cytotoxicity against rat hepatocytes upto 100 uM after 48 hrs; type: cell-based
Procedure, shortened: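 Primary cultured rat hepatocytes incubated with compounds up to 100 µM for 48 h to check cytotoxicity.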

[7] = test system: Liver; assay: Antioxidant activity in BALB/c mouse liver microsomes assessed as complete inhibition of free radical-induced lipid peroxidation at 20 uM after 60 mins; type: functional; settings: Microsome; procedure, shortened: as §1

Structure (SMILES): COc1cc([C@@H]2C[C@H](O)C[C@H](CCc3ccc(O)cc3)O2)cc(O)c1O
- IC50 [1]: 48.1 µM
- IC50 [2]: 27.9 µM
- Activity [3]: Active
- Activity [4]: Active

Structure (SMILES): COc1cc(CCC(O)CC(=O)CCc2cc(O)c(O)c(OC)c2)ccc1O (stereo not given)
- Activity [5]: Not toxic
- Activity [6]: Non-toxic

Structure (SMILES): COc1cc(CCC(=O)CC(O)CCc2ccc(O)c(O)c2)ccc1O (stereo not given)
- Activity [5]: Not toxic
- Activity [6]: Non-toxic
- IC50 [1]: 36.4 µM
- IC50 [2]: 17.1 µM
- Activity [3]: Active
- Activity [7]: Active

Structure (SMILES): COc1cc([C@@H]2C[C@@H](O)C[C@H](CCc3ccc(O)c(O)c3)O2)cc(O)c1O
- Activity [5]: Not toxic
- Activity [6]: Non-toxic
- IC50 [1]: 39.9 µM
- IC50 [2]: 21.9 µM
- Activity [3]: Active
- Activity [4]: Active

Structure (SMILES): COc1cc(CCC(=O)CC(O)CCc2cc(O)c(O)c(OC)c2)ccc1O (stereo not given)
- Activity [5]: Not toxic
- Activity [6]: Non-toxic

From ChEMBL document CHEMBL1144720, “Diarylheptanoids and a monoterpenoid from the rhizomes of Zingiber officinale: antioxidant and cytoprotective properties” (J Nat Prod, 2008)
